# In the library only some 2.3% were active in any assay of this set; here they are far more common.
# TRPC4 inh – inhibitors of mouse TRPC4 channel, primary screen, Fluo4 calcium, HEK293 TRPC4beta/mu-opioid cells; Short transient receptor potential channel 4 (Mus musculus), Q9QUQ5; DAMGO-evoked Fluo4 calcium flux; stronger effect = lower value; AID 2247, 2010; actives 0.39% (n = 300,000); B-score at 10 µM;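 active = B-score over 3 SD under the library average, no early fluorescence shift, positive overall ratio signal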
# Target sequence (Q9QUQ5 whole entry, looked up): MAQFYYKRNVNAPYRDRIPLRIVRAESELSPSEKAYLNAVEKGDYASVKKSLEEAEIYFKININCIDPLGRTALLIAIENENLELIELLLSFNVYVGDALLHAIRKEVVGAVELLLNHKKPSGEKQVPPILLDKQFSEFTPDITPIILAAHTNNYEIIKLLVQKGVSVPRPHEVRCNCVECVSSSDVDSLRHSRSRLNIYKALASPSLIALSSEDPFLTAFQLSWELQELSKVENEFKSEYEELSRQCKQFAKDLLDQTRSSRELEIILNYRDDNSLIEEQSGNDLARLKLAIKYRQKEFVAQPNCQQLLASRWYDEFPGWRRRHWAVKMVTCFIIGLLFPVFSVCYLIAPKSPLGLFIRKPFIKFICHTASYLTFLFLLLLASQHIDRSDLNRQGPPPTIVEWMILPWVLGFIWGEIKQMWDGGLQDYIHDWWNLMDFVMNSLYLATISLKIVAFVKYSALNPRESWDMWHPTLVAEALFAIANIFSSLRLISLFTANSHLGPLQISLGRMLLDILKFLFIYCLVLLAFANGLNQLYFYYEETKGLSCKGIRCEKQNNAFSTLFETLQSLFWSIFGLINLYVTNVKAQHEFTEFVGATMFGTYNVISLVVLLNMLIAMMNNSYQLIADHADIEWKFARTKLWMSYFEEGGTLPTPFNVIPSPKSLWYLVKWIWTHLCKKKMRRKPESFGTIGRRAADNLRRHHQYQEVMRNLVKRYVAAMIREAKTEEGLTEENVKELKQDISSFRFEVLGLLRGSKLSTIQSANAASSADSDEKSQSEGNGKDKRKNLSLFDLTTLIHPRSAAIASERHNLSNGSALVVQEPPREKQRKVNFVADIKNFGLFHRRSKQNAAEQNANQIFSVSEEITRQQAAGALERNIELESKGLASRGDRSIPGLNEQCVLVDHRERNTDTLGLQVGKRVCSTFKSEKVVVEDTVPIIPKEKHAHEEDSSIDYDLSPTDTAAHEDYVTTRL
#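 Assay system: TRPC4beta/mu-opioid receptor HEK293 cell line; compound dosing: single concentration per test compound; detection: Fluo4 Ca2+ flux fluorescence; evaluation: per-well B score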
# DNA FID counter – compounds displacing fluorescent DNA intercalator, primary screen, artefact control for HCV NS3 helicase inhibitor project, biochemical, FID fluorescence; actives 0.17% (n = 290,000); AID 1845, 2009; inhibition, % at 7.9 µM; DNA fluorescent intercalator displacement; in the data active = inhibition above about 37%;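 also: 0% = vehicle and 100% = reference compound; higher means more ethidium bromide displaced from hairpin DNA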
# TRPC4 agonist – activators of mouse TRPC4 channel, primary screen, Fluo4 calcium, HEK293 TRPC4beta/mu-opioid cells. actives 0.49% (n = 310,000). B-score at 10 µM. Fluo4 calcium fluorescence; stronger effect = higher value. Short transient receptor potential channel 4 (Mus musculus), Q9QUQ5;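 active = B-score above 5 SD of library B-scores, and initial fluorescence ratio not above library mean plus 5 SD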;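 also: positive B-score marks a calcium rise read as TRPC4 activation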
#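 Assay system: HEK293 stable line with TRPC4beta plus mu-opioid receptor. Times: dye 45 min RT, read 110 s. Measured by: kinetic Fluo4 calcium fluorescence. Measure: B score of integrated ratio. Controls: assay buffer as low control, maximal DAMGO as high control.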
# TRPC4 PAM – positive allosteric modulators of TRPC4, primary screen, cell-based, mouse TRPC4beta, HEK293 mu-opioid, Fluo-4 calcium | Short transient receptor potential channel 4 (Mus musculus), Q9QUQ5 | DAMGO EC20, Fluo-4 Ca2+ flux; stronger effect = higher value | B-score at 10 µM | actives 0.42% (n = 310,000);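 active = B-score of calcium response area above 5 SD of library B-scores, with initial fluorescence ratio within 5 SD of library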;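 also: B-score of integrated fluorescence ratio over time as area under calcium response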
# TRPC6 act – mouse TRPC6 channel activators, primary screen, cell-based, HEK293, membrane potential dye. Short transient receptor potential channel 6 (Mus musculus), Q61143. actives 0.13% (n = 310,000). HEK293-TRPC6 membrane potential dye fluorescence; stronger effect = higher value. B-score at 10 µM;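 active = B-score of the integrated fluorescence ratio above library mean plus 3 SD, and starting fluorescence ratio within library mean plus 5 SD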;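 also: higher score means more depolarization so channel activation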
# TRPC6 inh – mouse TRPC6 channel inhibitors, primary screen, cell-based, HEK293, membrane potential dye; Short transient receptor potential channel 6 (Mus musculus), Q61143; ACh-evoked depolarization; stronger effect = lower value; B-score at 10 µM; actives 1.1% (n = 310,000); AID 2553, 2010;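 active = B-score under library mean minus 3 SD, initial fluorescence not abnormally high, positive integrated signal ratio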;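 also: B-score derived from integrated fluorescence ratio over the kinetic read; more negative B-score means stronger inhibition of depolarization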
# HEK293 TRPC6 ctr – parental HEK293 membrane potential modulation, confirmation, counter-screen for TRPC6 modulator project, cell-based; shares compounds with TRPC6 inh; membrane potential dye fluorescence; membrane potential signal change, % at 10 µM; actives 51% (n = 2,400); AID 488924, 2010;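 active = membrane potential signal moves up or down beyond 5 SD from buffer-only wells, on both duplicate plates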
# HEK293 MPD ctr 2 – parental HEK293 nonspecific activity of TRPC6 modulators, second screen; inhibition, % at 10 µM; actives 14% (n = 2,400); shares compounds with TRPC6 inh; membrane potential dye fluorescence; after compound, maximal acetylcholine stimulation;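 active = membrane potential signal drops by more than 5 SD from the mean control signal, in both duplicate plates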;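 also: plate controls were acetylcholine ECmax control wells for no effect and buffer only wells for full effect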
# TRPC4 ctr mod – TRPC4 modulation by TRPC6 hit compounds, confirmation, selectivity assay for TRPC6 modulator project, cell-based, HEK293 TRPC4/mu-opioid, membrane potential dye, mouse. membrane potential fluorescence. AID 488927, 2010. percent change from control (negative = decrease, positive = increase), % at 10 µM. shares compounds with TRPC6 inh. actives 69% (n = 2,400);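 active = membrane potential signal moved up or down beyond 5 SD of buffer control wells, in both duplicate plates, actives on both sides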;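 also: plate controls were assay buffer wells for no effect and DAMGO maximal-effect wells for full effect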
# TRPC4/MOR inh 2 – second selectivity test of TRPC6 modulators against mouse TRPC4; actives 55% (n = 2,400); inhibition, % at 10 µM; shares compounds with TRPC6 inh; AID 488928; HEK293 TRPC4/mu-opioid, membrane potential dye fluorescence; stimulated with maximal-effect DAMGO;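 active = drop in membrane potential signal beyond 5 SD of the control wells in both duplicate plates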;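 also: TRPC4 counter screen for TRPC6 hits run under conditions tuned for TRPC6 not TRPC4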
# TRPC6 inh conf – mouse TRPC6 channel inhibitors, confirmation, HEK293 cells, membrane potential dye, duplicate; actives 43% (n = 3,300); AID 488960, 2010; ACh-evoked depolarization; inhibition, % at 10 µM; shares compounds with TRPC6 inh;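 active = fluorescence ratio falls more than 5 SD below the full-stimulation control mean, in both duplicate runs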;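 also: integrated fluorescence ratio of peak minus minimum over baseline after agonist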
# TRPC6 act confirm – mouse TRPC6 channel activators, confirmation, HEK293 cells, membrane potential dye, duplicate | shares compounds with TRPC6 inh | HEK293-TRPC6 membrane potential dye fluorescence, FDSS | activation, % at 10 µM | actives 11% (n = 2,800) | AID 488961, 2010;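 active = ratio signal rise beyond 5 SD above unstimulated control wells' mean, seen in both duplicate runs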;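 also: plate controls were buffer EC0 wells for no effect and acetylcholine ECmax response for full effect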
# The depositor's hits bear a star; i = inactive; x = no result given.
SMILES,TRPC4 inh,DNA FID counter,TRPC4 agonist,TRPC4 PAM,TRPC6 act,TRPC6 inh,HEK293 TRPC6 ctr,HEK293 MPD ctr 2,TRPC4 ctr mod,TRPC4/MOR inh 2,TRPC6 inh conf,TRPC6 act confirm
Cc1nnc2sc(-c3cccc(NC(=O)c4cccnc4)c3)nn12,i,-6,i,i,i,-6.5*,-148%*,i,-28%*,i,i,i
CCN(CC)CCCNC(=O)c1cc2c(=O)n(C)c3ccccc3c2n1C,i,7,i,i,i,i,x,x,x,x,x,x
O=C(Nc1ccc(-c2cccc(F)c2)cc1)C1CCCN(Cc2ccccn2)C1 (configuration not stated),i,27,i,i,i,i,x,x,x,x,x,x
CCOc1ccccc1C(=O)N(CN1CCCC1=O)c1cccc(Cl)c1,i,-17,46*,i,i,i,x,x,x,x,x,x
COc1ccc(CNC(=O)CN2C(=O)COc3ccc(S(=O)(=O)N4CCCCC4)cc32)cc1,i,-23,i,i,i,i,x,x,x,x,x,x
CCc1nccn1CCC(=O)N1CCCC(Nc2ccc(F)cc2)C1 (configuration not stated),i,6,i,i,i,-7.6*,i,i,12%*,i,i,x
Cc1oc(-c2ccc(Cl)cc2)nc1CN1CCCC(C(=O)NCc2cccnc2)C1 (configuration not stated),i,7,i,i,i,i,x,x,x,x,x,x
COc1ccc(CNc2ccc(Cl)cc2)cc1Cn1ccnc1,i,1,i,i,i,-5.2*,i,i,i,56%*,i,i
COc1ccccc1OCC(=O)NCC(C)NC(=O)COc1ccccc1OC (configuration not stated),i,x,i,i,i,i,x,x,x,x,x,x
